In ChEMBL document CHEMBL5380783, “N-Substituted l-Iminosugars for the Treatment of Sanfilippo Type B Syndrome” (J Med Chem, 2023) one finds inhibition and Activity data, which are given here for four molecules.

The test system of data set [1] is SK-N-BE(2). Description: Inhibition of lysosomal defects in NAGLU-silenced human SK-NBE cell clones assessed as reduction in more concentrated lysosomal distribution in the perinuclear region of the cytoplasm at 20 uM incubated for 48 hrs by LAMP1 staining based indirect immunofluorescence assay. The data set is classed as functional. Summed up:
(§1)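 Control and NAGLU-silenced SK-NBE clones grown on coverslips with 20 μM compound for 48 h. Fixed in 3.7% formaldehyde, permeabilized with saponin/BSA buffer, stained with anti-Lamp1 or anti-HS 10E4 for 1 h, then Alexa secondaries. Confocal imaging with 63× objective. Scored as percent cells with enlarged Lamp1 structures or membrane HS, plus mean fluorescence intensity, over 50 random cells from three experiments.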

In another data set the test system is HaCaT. Description: Cytotoxicity against human HaCaT cells assessed as induction of apoptosis upto 100 uM. The data set is classed as toxicity, cell-based.
The subject of data set [2] is Fibroblast. Briefly: Inhibition of heparan sulfate accumulation on cell membrane in MPS-1 patient derived human fibroblast cells at 20 uM incubated for 48 hrs by indirect immunofluorescence staining analysis. The class given is functional, cell-based. Summed up: (§2)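 HDFa, MPS IIIA, MPS IIIB and MPS I patient fibroblasts in DMEM, 10% FBS, grown 48 h on coverslips with 20 μM compound. Double immunostained for HS (10E4) and Lamp1 with DAPI, confocal imaging. Mean fluorescence intensity expressed relative to untreated cells (d-enantiomers: percent positive cells), 50 random cells from three experiments.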

For data set [3], the system named is Fibroblast. Description: Inhibition of lysosomal defects in Sanfilippo-B patient derived human fibroblast cells assessed as dispersion of lysosomes all over the cytoplasm at 20 uM incubated for 48 hrs by LAMP1 staining based indirect immunofluorescence assay. The class given is functional, cell-based. The method in brief: as §2
In data set [4] the target is T1, Alpha-N-acetylglucosaminidase (Homo sapiens) (UniProt P54802).
T1 sequence (whole entry): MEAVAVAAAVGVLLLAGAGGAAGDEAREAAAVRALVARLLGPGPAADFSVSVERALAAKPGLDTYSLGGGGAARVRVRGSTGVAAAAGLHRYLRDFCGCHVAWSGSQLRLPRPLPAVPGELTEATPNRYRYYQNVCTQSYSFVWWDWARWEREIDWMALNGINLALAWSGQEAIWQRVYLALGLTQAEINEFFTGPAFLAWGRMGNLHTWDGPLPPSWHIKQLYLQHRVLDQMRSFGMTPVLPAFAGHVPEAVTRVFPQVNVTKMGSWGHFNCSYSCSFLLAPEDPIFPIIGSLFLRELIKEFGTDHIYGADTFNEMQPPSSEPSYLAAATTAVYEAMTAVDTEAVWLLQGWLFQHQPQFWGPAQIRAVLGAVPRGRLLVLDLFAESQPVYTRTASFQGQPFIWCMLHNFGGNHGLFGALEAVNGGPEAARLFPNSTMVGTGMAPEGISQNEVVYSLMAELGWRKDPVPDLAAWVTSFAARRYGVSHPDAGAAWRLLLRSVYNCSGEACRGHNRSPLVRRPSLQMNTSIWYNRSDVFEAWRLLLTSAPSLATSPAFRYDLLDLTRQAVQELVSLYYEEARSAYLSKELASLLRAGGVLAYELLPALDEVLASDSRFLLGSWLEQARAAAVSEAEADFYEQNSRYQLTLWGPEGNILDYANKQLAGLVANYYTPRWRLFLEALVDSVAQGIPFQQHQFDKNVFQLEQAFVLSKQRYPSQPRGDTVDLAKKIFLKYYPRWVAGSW
Briefly: Inhibition of NAGLU in human HDFa cells using 4-methylumbelliferyl-N-acetyl-alpha-D-glucosaminide as substrate upto 1 mM by fluorescence based analysis. The class given is cell-based. The method in brief:
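HDFa fibroblast lysate (freeze–thaw, Lowry protein) incubated 2 h with 4-methylumbelliferyl-N-acetyl-α-D-glucosaminide (2 mM substrate solution) in Na-acetate buffer pH 4.5, compound added to the reaction up to 1 mM. Fluorogenic hydrolysis normalized per mg protein per hour.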

The test system of data set [5] is Alpha-N-acetylglucosaminidase (Homo sapiens), P54802 [UNDEFINED MUTATION]. Briefly: Nonactive chaperone activity against mutated NAGLU in Sanfilippo-B patient derived human fibroblast cells assessed as co-localization of NAGLU with lysosomes by measuring NAGLU/Lamp1-positive structures at 20 uM incubated for 48 hrs by indirect immunofluorescence staining based analysis. The data set is classed as cell-based. Summed up: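 HDFa and MPS IIIB fibroblasts, with or without (mock) 20 μM compound, for 48 h on coverslips. Co-stained for NAGLU and Lamp1 with DAPI, confocal imaging. NAGLU–lysosome co-localization quantified as mean fluorescence relative to untreated cells, 50 random cells from three experiments.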

The subject of data set [6] is SK-N-BE(2). Briefly: Inhibition of lysosomal defects in NAGLU-silenced human SK-NBE cell clones assessed as reduction in accumulation of enlarged LAMP1-positive lysosomal structures within the cytoplasm at 20 uM incubated for 48 hrs by LAMP1 staining based indirect immunofluorescence assay. The data set is classed as functional. Summed up:
as §1

The subject of data set [7] is Fibroblast. Briefly: Inhibition of lysosomal defects in MPS-1 patient derived human fibroblast cells assessed as reduction in accumulation of enlarged LAMP1-positive lysosomal structures within the cytoplasm at 40 uM incubated for 48 hrs by LAMP1 staining based indirect immunofluorescence assay. The class given is functional, cell-based. Summed up:
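MPS I patient fibroblasts grown on coverslips with 40 μM compound for 48 h. Immunostained for HS (10E4) and Lamp1 with DAPI, imaged by confocal microscopy. Mean fluorescence intensity expressed relative to untreated cells, 50 random cells from three independent experiments.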

Data set [8] concerns Alpha-N-acetylglucosaminidase (Homo sapiens), P54802 [UNDEFINED MUTATION]. Description: Stabilization of mutated NAGLU in Sanfilippo-B patient derived human fibroblast cells assessed as increase in NAGLU activity using 4-methylumbelliferyl-N-acetyl-alpha-D-glucosaminide as substrate at 20 uM cells pretreated for 2 hrs with substrate followed by compound addition by fluorescence based analysis. The class given is cell-based. The method in brief: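 Pellets of 5 × 10^5 MPS IIIB or HDFa fibroblasts lysed by 10 freeze–thaw cycles and clarified at 4 °C; protein by Lowry. Lysate incubated 2 h with 2 mM 4-methylumbelliferyl-N-acetyl-α-D-glucosaminide stock in 0.2 M Na-acetate pH 4.5, compound added at 20 μM. Activity normalized to protein, expressed as nmol substrate hydrolysed per h per mg.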

Data set [9] relates to Fibroblast. Briefly: Inhibition of lysosomal defects in Sanfilippo-B patient derived human fibroblast cells assessed as reduction in accumulation of enlarged LAMP1-positive lysosomal structures within the cytoplasm at 20 uM incubated for 48 hrs by LAMP1 staining based indirect immunofluorescence assay. The class given is functional, cell-based. The method in brief:
as §2

Data set [10] has as its system Fibroblast. Briefly: Inhibition of heparan sulfate accumulation on cell membrane in Sanfilippo-B patient derived human fibroblast cells at 20 uM incubated for 48 hrs by indirect immunofluorescence staining analysis. The class given is functional, cell-based. The method in brief: as §2
The nature of data set [11]: Cytotoxicity against human CuFi cells assessed as induction of apoptosis upto 100 uM. The class given is toxicity, cell-based.
In data set [12] the test system is HeLa. Briefly: Downregulation of EXT2 protein expression in human HeLa cells at 20 uM incubated for 24 hrs by western blot analysis. The data set is classed as functional, cell-based. For orientation: Immunoblotting shows a protein as a band on a membrane.
For data set [13], the system named is SK-N-BE(2). Description: Upregulation of NAGLU protein expression in NAGLU-silenced human SK-NBE cell clones at 20 uM incubated for 24 hrs by western blot analysis. The data set is classed as functional, cell-based. Summed up:
(§3)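 Western blot of control SK-NBE clone and NAGLU-shRNA SK-NBE clone (RPMI, 10% FBS, puromycin 0.7 μg/mL) after 24 h at 20 μM. Lysis, Bradford assay, 50 μg per lane, nitrocellulose transfer, anti-NAGLU antibody overnight at 4 °C, HRP secondary and ECL. GAPDH re-probe for loading.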

Data set [14] relates to SK-N-BE(2). Description: Upregulation of NAGLU protein expression in human SK-NBE cells at 20 uM incubated for 24 hrs by western blot analysis. The data set is classed as functional, cell-based. The method in brief:
as §3

Data set [15] relates to HeLa. Briefly: Downregulation of SDC2 protein expression in human HeLa cells at 20 uM incubated for 24 hrs by western blot analysis. The class given is functional, cell-based.

The source made the active and inactive calls. The calls are words filed in the database; no cut-off is given here.

`Cl.OC[C@H]1[C@H](O)[C@@H](O)[C@H](O)CN1CCCCCOCC12CC3CC(CC(C3)C1)C2`: the inhibition result with SK-N-BE(2) [1], in the data set with Fibroblast [3], in the data set on SK-N-BE(2) [6], in the data set with Fibroblast [7], in the data set with Fibroblast [9] and with Fibroblast [10] was “Active” in each case. Besides, the Activity entry (with HaCaT; in data set [11]) was “Non-Toxic” in each case. Moreover, the inhibition entry (with Fibroblast [2]; in data set [4]; with HeLa [12]; with HeLa [15]) was “inactive” each time. In addition, the outcome (in [5]; in data set [8]; with SK-N-BE(2) [14]) was Active. Also, the outcome in the data set with SK-N-BE(2) [13] was inactive.
Consider `CCCCN1C[C@@H](O)[C@H](O)[C@@H](O)[C@@H]1CO.Cl`, for which the inhibition entry in the data set on SK-N-BE(2) [1], in the data set on Fibroblast [3], with SK-N-BE(2) [6], with Fibroblast [7], with Fibroblast [9] and in the data set with Fibroblast [10] was “Active” in each case. The inhibition entry with HeLa [12] is “Active”. Further, the Activity entry (in the data set on HaCaT; in data set [11]) was “Non-Toxic” each time. Besides, the inhibition result (in the data set with Fibroblast [2]; in [4]; in the data set on HeLa [15]) was “inactive” each time. The result (in [5]; with SK-N-BE(2) [14]) was Active. Further, the outcome in the data set with SK-N-BE(2) [13] was inactive.
As for `COCCCCCCCCCN1C[C@@H](O)[C@H](O)[C@@H](O)[C@@H]1CO.Cl`, the inhibition result in the data set on SK-N-BE(2) [1], with Fibroblast [3], in the data set on SK-N-BE(2) [6], in the data set on Fibroblast [7], with Fibroblast [9] and in the data set with Fibroblast [10] was “Active” in each case. Moreover, the Activity entry (in the data set on HaCaT; in data set [11]) was “Non-Toxic” each time. The inhibition result (with Fibroblast [2]; in data set [4]; in the data set on HeLa [12]; with HeLa [15]) was “inactive” in each case. Further, the result (in data set [5]; in data set [8]; in the data set on SK-N-BE(2) [14]) was Active. Also, in the data set with SK-N-BE(2) [13], the outcome was inactive.
On to `Cl.OC[C@@H]1NC[C@@H](O)[C@H](O)[C@H]1O`, for which the inhibition entry in the data set with SK-N-BE(2) [1], in the data set with Fibroblast [3], in the data set with SK-N-BE(2) [6], with Fibroblast [7], in the data set on Fibroblast [9] and with Fibroblast [10] was “Active” in each case. In addition, the inhibition entry with HeLa [12] was “Active”. Besides, the Activity result (in the data set on HaCaT; in data set [11]) was “Non-Toxic” throughout. For the same molecule, the inhibition result (with Fibroblast [2]; in data set [4]; with HeLa [15]) was “inactive” each time. Further, the outcome (in data set [5]; in data set [8]; in the data set on SK-N-BE(2) [14]) was Active. Further, the outcome in the data set on SK-N-BE(2) [13] was inactive.
